# ChEMBL document CHEMBL1139543, “Antineoplastic agents. 445. Synthesis and evaluation of structural modifications of (Z)- and (E)-combretastatin A-41” (J Med Chem, 2005)
# Legend:
# SW-1736 = assay: Growth inhibition against human thyroid cell line( SW 1736); type: functional
# BXPC-3 = assay: Growth inhibition against human pancreas carcinoma cell line (BxPC-3); type: functional
# DU-145 = assay: Growth inhibition against human prostate cell line (DU-145); type: functional
# P388 = assay: Effective dose against murine P388 leukemia cell line; type: functional; details: Mus musculus, read-out: ED50 (the source's name)
# FaDu = assay: Growth inhibition against human pharynx FADU cell line; type: functional
# Tubulin beta-1 chain = Tubulin beta-1 chain (Homo sapiens, UniProt Q9H4B7); assay: Inhibition of tubulin polymerization upon incubation for 20 min at 30 degree C
# Chain of Tubulin beta-1 chain (Q9H4B7 whole entry): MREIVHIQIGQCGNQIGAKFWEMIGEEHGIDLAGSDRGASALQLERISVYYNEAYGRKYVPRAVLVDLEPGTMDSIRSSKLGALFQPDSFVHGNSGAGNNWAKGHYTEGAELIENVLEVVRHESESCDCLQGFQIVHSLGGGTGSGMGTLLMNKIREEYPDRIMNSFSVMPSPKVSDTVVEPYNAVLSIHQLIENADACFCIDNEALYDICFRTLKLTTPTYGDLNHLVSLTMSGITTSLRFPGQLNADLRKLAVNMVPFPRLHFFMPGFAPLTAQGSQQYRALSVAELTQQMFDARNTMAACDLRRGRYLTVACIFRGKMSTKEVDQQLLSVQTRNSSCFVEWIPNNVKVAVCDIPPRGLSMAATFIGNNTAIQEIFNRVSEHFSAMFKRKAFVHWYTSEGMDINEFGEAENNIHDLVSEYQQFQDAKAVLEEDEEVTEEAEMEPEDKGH
# In short: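 Purified tubulin at 10 µM (1.0 mg/mL) in 0.8 M monosodium glutamate, pH 6.6, with 4% (v/v) DMSO and varying compound concentrations. Preincubated 15 min at 37 °C, chilled on ice, then GTP (0.4 mM) added. Warmed from 0 °C to 30 °C, and assembly followed 20 min by turbidity at 350 nm. IC50 interpolated; at least two determinations; SD reported.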
# SK-N-SH = assay: Growth inhibition against human neuroblastoma cell line (SK-N-SH); type: functional
# NCI-H460 = assay: Growth inhibition against human lung-NSC NCI-H460 cell line; type: functional
# Neisseria gonorrhoeae [1] = assay: Minimum inhibitory concentration against Neisseria gonorrhoeae was determined in the disk diffusion assay; value ranges from 50-100 ug/disk; type: functional
# Neisseria gonorrhoeae [2] = assay: Minimum inhibitory concentration against Neisseria gonorrhoeae was determined in the disk diffusion assay; value ranges from 12.5-25 ug/disk; type: functional
# Candida albicans [3] = assay: Minimum inhibitory concentration against Candida albicans was determined in the disk diffusion assay; value ranges from 50-100 ug/disk; type: functional
# In short: (§1)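 Disk diffusion on Sabouraud Dextrose Agar. MIC taken as the lowest drug amount giving a clear zone of growth inhibition.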
# Cryptococcus neoformans = assay: Minimum inhibitory concentration against Cryptococcus neoformans was determined in the disk diffusion assay; value ranges from 6.25-12.5 ug/disk; type: functional
# Candida albicans [4] = assay: Minimum inhibitory concentration against Candida albicans was determined in the disk diffusion assay; value ranges from 25-50 ug/disk; type: functional; in short: as §1
# Streptococcus pneumoniae = assay: Minimum inhibitory concentration against Streptococcus pneumoniae was determined in the disk diffusion assay; value ranges from 50-100 ug/disk; type: functional
# Micrococcus luteus = assay: Minimum inhibitory concentration against Micrococcus luteus was determined in the disk diffusion assay; value ranges from 12.5-25 ug/disk
# Staphylococcus aureus = assay: Minimum inhibitory concentration against Staphylococcus aureus was determined in the disk diffusion assay; value ranges from 25-50 ug/disk; type: functional
Compound,GI50 (SW-1736) [µg/mL],GI50 (BXPC-3) [µg/mL],GI50 (DU-145) [µg/mL],EC50 (P388) [µg/mL],IC50 (Tubulin beta-1 chain) [µM],GI50 (SK-N-SH) [µg/mL],GI50 (NCI-H460) [µg/mL],MIC (Neisseria gonorrhoeae [1]) [ug/disk],MIC (Neisseria gonorrhoeae [2]) [ug/disk],MIC (Candida albicans [3]) [ug/disk],MIC (Cryptococcus neoformans) [ug/disk],MIC (Candida albicans [4]) [ug/disk],MIC (Streptococcus pneumoniae) [ug/disk],MIC (Micrococcus luteus) [ug/disk],MIC (Staphylococcus aureus) [ug/disk],GI50 (FaDu) [µg/mL]
COc1ccc(/C=C/c2cc(OC)c(OC)c(OC)c2)cc1Br,10.8,0.34,0.46,3.08,31,0.4,0.36,,,,,,,,,11.4
COc1ccc(/C=C/c2cc(OC)c(O)c(OC)c2)cc1O,> 10,5,6.3,4.49,14,5.5,4.9,,25,100,12.5,,,,,3.2
COc1ccc(/C=C\c2cc(OC)c(OC)c(OC)c2)cc1OP(=O)([O-])[O-].[Na+].[Na+] [FOSBRETABULIN DISODIUM],0.00061,0.23,0.00072,0.0029,,0.00025,0.00035,,,,,,,,,0.00045
COc1ccc(/C=C\c2cc(OC)c(OC)c(OC)c2)cc1OC(=O)N(CCCl)CCCl,0.72,2.8,0.31,0.074,> 40,0.14,0.37,,,,,,,,,0.15
COc1ccc(/C=C\c2cc(OC)c(O)c(OC)c2)cc1O,3.4,> 4,0.17,0.25,,0.19,0.74,,25,,,,,,,0.23
COc1ccc(/C=C\c2cc(OC)c(OC)c(OC)c2)cc1[N+](=O)[O-],0.0067,0.029,0.047,2.4,2.6,0.014,0.0038,,,,,,,,,0.047
COc1ccc(/C=C/c2cc(OC)c(OC)c(OC)c2)cc1[N+](=O)[O-],2.8,> 10,> 10,> 10,,7.3,,,,,,,,,,3.8

# The next lines start with results.
GI50 (SW-1736) [µg/mL],GI50 (BXPC-3) [µg/mL],GI50 (DU-145) [µg/mL],EC50 (P388) [µg/mL],IC50 (Tubulin beta-1 chain) [µM],GI50 (SK-N-SH) [µg/mL],GI50 (NCI-H460) [µg/mL],MIC (Neisseria gonorrhoeae [1]) [ug/disk],MIC (Neisseria gonorrhoeae [2]) [ug/disk],MIC (Candida albicans [3]) [ug/disk],MIC (Cryptococcus neoformans) [ug/disk],MIC (Candida albicans [4]) [ug/disk],MIC (Streptococcus pneumoniae) [ug/disk],MIC (Micrococcus luteus) [ug/disk],MIC (Staphylococcus aureus) [ug/disk],Compound,GI50 (FaDu) [µg/mL]
4.7,2.7,3.4,2.9,> 40,2,3.7,,,,,,,,,COc1ccc(/C=C\c2cc(OC)c(OC)c(OC)c2)cc1OCCCl,4.6
0.28,0.045,0.32,0.195,2.8,0.028,0.14,100,,,,,,,,COc1ccc(/C=C\c2cc(OC)c(OC)c(OC)c2)cc1OCCO,0.069
0.64,> 10,0.38,0.523,> 40,0.21,0.34,,,,,,,,,COc1ccc(/C=C\c2cc(OC)c(OC)c(OC)c2)cc1OCCN(C)C.Cl,0.47
11.6,> 10,4.5,6.8,,8.1,> 10,,,,,,,,,COc1ccc(/C=C/c2cc(OC)c(OC)c(OC)c2)cc1OCCCO,2.3
0.1,37.2,0.33,1.94,,0.28,0.36,,,,,50,100,25,50,COc1ccc(/C=C\c2cc(OC)c(OC)c(OC)c2)cc1OCC[N+](C)(C)C.[I-],0.24
5.1,> 10,3.4,0.348,> 40,1.6,3.3,,,,,,,,,COc1ccc(/C=C\c2cc(OC)c(OC)c(OC)c2)cc1OCCN1CCCCC1.Cl,4.2
